Measurements reported in ChEMBL document CHEMBL1629704, “Inhibition of dengue virus by an ester prodrug of an adenosine analog” (Antimicrob Agents Chemother, 2010).
Activity calls are given as the source filed them. No cut-off for these calls is given here.

Experiments:
dengue virus type 2 [1] = assay: Antiviral activity against Dengue virus 2 MY10340 infected in human A549 cells by CFI assay; format: functional, organism-based
Method in brief: (§1)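 CFI assay: A549 cells seeded 2 × 10^4/well, infected next day (MOI 0.3 for DENV-2) with compound-virus mixture for 1 h, then refed with compound-containing medium. On day 2 cells were methanol-fixed at 4°C and intracellular E protein detected by ELISA (4G2 primary, HRP anti-mouse secondary). EC50 is the average of two independent experiments.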

dengue virus type 2 [2] = assay: Antiviral activity against Dengue virus-2 NGC infected in hamsters BHK21 cells assessed as inhibition of viral RNA synthesis at 3 uM after 2 to 4 hrs of infection by luciferase assay; format: functional, organism-based; conditions: BHK-21
Rattus norvegicus [3] = assay: AUC (0 to infinity) in Wistar rat assessed as NITD449 level at 26.5 mg/kg, po by LC-MS-MS analysis; format: ADME, organism-based, Plasma; design: time infinity, dose 26.5 mg/kg, route oral; conditions: in vivo
Method in brief: (§2)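 Female Wistar rats, fasted overnight until 4 h postdose, given the prodrug orally in 10% ethanol, 30% PEG 400, 60% D5W. Serial blood from groups of three at 0.17–48 h. Parent nucleoside in plasma was measured by LC-MS-MS (LLOQ 9.2 ng/ml) with noncompartmental analysis. F was corrected for dose against parent i.v. at 5.9 mg/kg.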

dengue virus type 4 = assay: Antiviral activity against Dengue virus 4 MY22713 infected in human A549 cells by CFI assay; format: functional, organism-based; method in brief: as §1
Hepatitis C virus = assay: Antiviral activity against HCV subtype 1b infected in human Huh-7 cells after 48 hrs by luciferase assay; format: functional, organism-based; conditions: Hepacivirus hominis, genotype 1b
Method in brief: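 Huh-7 cells bearing a luciferase-reporting HCV genotype 1b replicon were incubated with compound. Luciferase was read at 48 h posttreatment and efficacy estimated from signal reduction; n = 3.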

dengue virus type 2 [4] = assay: Antiviral activity against Dengue virus 2 NGC infected in human A549 cells after 2 days by CFI assay in presence of 40 mg/ml human serum albumin and 2 mg/ml alpha-1-acid glycoprotein; format: functional, organism-based; conditions: A549, 48 h
Method in brief: (§3)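 Modified CFI: A549 cells infected with DENV-2 New Guinea C (MOI 0.3) for 1 h without compound. Inoculum then replaced with medium containing compound dilutions plus the stated HSA and/or AGP. On day 2, cells methanol-fixed and intracellular E protein detected by ELISA (4G2 primary, HRP anti-mouse secondary); EC50 derived.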

dengue virus type 2 [5] = assay: Antiviral activity against Dengue virus 2 TSV01 infected in AG129 mouse assessed as reduced viremia by 10 mg/kg, po BID for 3 days measured on day 4 by plaque assay; format: functional
Method in brief: (§4)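 AG129 mice (lacking IFN-α/β and IFN-γ receptors) were inoculated i.p. with 2 × 10^6 PFU DENV-2 in 0.4 ml. Immediately afterwards, 0.2 ml compound in ethanol-PEG-D5W (10:30:60) was given by oral gavage twice daily for 3 days. Day-4 blood viremia was measured by plaque assay; 6 or 8 mice per group.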

Rattus norvegicus [6] = assay: Cmax in Wistar rat assessed as NITD449 level at 26.5 mg/kg, po by LC-MS-MS analysis; format: ADME, organism-based; design: dose 26.5 mg/kg, route oral; conditions: in vivo; method in brief: as §2
Mus musculus [7] = assay: Tmax in CD-1 mouse assessed as NITD449 level at 24.2 mg/kg, po by LC-MS-MS analysis; format: ADME, organism-based; design: dose 24.2 mg/kg, route oral; conditions: in vivo
Method in brief: (§5)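 Female CD-1 mice given the prodrug orally, formulated in 10% ethanol, 30% PEG 400, 60% D5W. Blood from three animals at 0.08, 0.25, 0.5, 1, 2, 4, 8, 16, 24 h; heparinized plasma extracted with acetonitrile-methanol-acetic acid. Parent nucleoside was quantified by LC-MS-MS (MRM, LLOQ 9.2 ng/ml) and noncompartmental analysis was run. F = dose-corrected AUC p.o./AUC i.v., with i.v. parent at 5 mg/kg.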

dengue virus type 2 [8] = assay: Antiviral activity against Dengue virus 2 NGC infected in human A549 cells by CFI assay; format: functional, organism-based; method in brief: as §1
Rattus norvegicus [9] = assay: Oral bioavailability in Wistar rat assessed as NITD449 level at 84.1 mg/kg by LC-MS-MS analysis; format: ADME, organism-based; conditions: in vivo
Method in brief: (§6)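 Fasted female Wistar rats were dosed orally with the prodrug in 20% solutol HS15, 30% PEG 300, 50% 100 mM citrate pH 3. Groups of three were serially bled 0.17–48 h. Plasma parent levels came from LC-MS-MS (MRM, LLOQ 9.2 ng/ml) and noncompartmental modeling. F used dose-corrected AUC versus parent i.v. at 5.9 mg/kg.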

Rattus norvegicus [10] = assay: Tmax in Wistar rat assessed as NITD449 level at 84.1 mg/kg, po by LC-MS-MS analysis; format: ADME, organism-based; design: dose 84.1 mg/kg, route oral; conditions: in vivo; method in brief: as §6
Yellow fever virus [11] = assay: Antiviral activity against Yellow fever virus 17D infected in african green monkey Vero cells after 48 hrs by plaque assay; format: functional, cell-based
dengue virus type 2 [12] = assay: Antiviral activity against Dengue virus 2 NGC infected in human PBMC cells by plaque assay; format: functional, organism-based
Rattus norvegicus [13] = assay: AUC (0 to infinity) in Wistar rat assessed as NITD449 level at 84.1 mg/kg, po by LC-MS-MS analysis; format: ADME, organism-based, Plasma; design: time infinity, dose 84.1 mg/kg, route oral; conditions: in vivo; method in brief: as §6
dengue virus type 2 [14] = assay: Antiviral activity against Dengue virus-2 NGC infected in hamsters BHK21 cells assessed as inhibition of viral RNA synthesis at 1 uM after 2 to 4 hrs of infection by luciferase assay; format: functional, organism-based; conditions: BHK-21
Rattus norvegicus [15] = assay: Oral bioavailability in Wistar rat assessed as NITD449 level at 26.5 mg/kg by LC-MS-MS analysis; format: ADME, organism-based; conditions: in vivo; method in brief: as §2
dengue virus type 3 = assay: Antiviral activity against Dengue virus 3 MY22366 infected in human A549 cells by CFI assay; format: functional, organism-based; method in brief: as §1
dengue virus type 2 [16] = assay: Antiviral activity against Dengue virus 2 TSV01 infected in AG129 mouse assessed as reduced viremia by 3 mg/kg, po BID for 3 days measured on day 4 by plaque assay; format: functional; method in brief: as §4
dengue virus type 1 = assay: Antiviral activity against Dengue virus 1 MY10245 infected in human A549 cells by CFI assay; format: functional, organism-based; method in brief: as §1
Rattus norvegicus [17] = assay: Toxicity in Wistar rat at 30 mg/kg/day, po for 2 weeks; format: organism-based; design: route oral; conditions: in vivo, 336 h
Method in brief: (§7)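 Male Wistar rats, 10 weeks old, dosed orally daily for 2 weeks; five per dose group. Clinical signs, body weight and mortality were monitored.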

Mus musculus [18] = assay: Oral bioavailability in CD-1 mouse assessed as NITD449 level at 24.2 mg/kg by LC-MS-MS analysis; format: ADME, organism-based; conditions: in vivo; method in brief: as §5
Rattus norvegicus [19] = assay: Tmax in Wistar rat assessed as NITD449 level at 26.5 mg/kg, po by LC-MS-MS analysis; format: ADME, organism-based; design: dose 26.5 mg/kg, route oral; conditions: in vivo; method in brief: as §2
dengue virus type 2 [20] = assay: Antiviral activity against Dengue virus-2 NGC infected in hamsters BHK21 cells assessed as inhibition of viral RNA synthesis at 3 uM after 24 to 40 hrs of infection by luciferase assay; format: functional, organism-based; conditions: BHK-21
Method in brief: (§8)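 DENV-2 luciferase replicon (structural genes deleted) RNA was electroporated into BHK-21 cells, then cells were immediately incubated with compound. Luciferase was read at time points. Signals at 2–4 h p.t. reflect input translation and at 24–40 h p.t. reflect RNA synthesis; n = 3, mean ± SD.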

dengue virus type 2 [21] = assay: Antiviral activity against Dengue virus 2 NGC infected in african green monkey Vero cells at 12.5 uM after 48 hrs by plaque assay; format: functional
Method in brief: (§9)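 Titer reduction: Vero cells (4 × 10^5/well) infected 24 h after seeding at MOI 0.1 and treated immediately with compound. Culture medium was collected 48 h postinfection and titered by plaque assay; n = 3, mean ± SD.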

Rattus norvegicus [22] = assay: Toxicity in Wistar rat at 75 mg/kg/day, po for 2 weeks; format: organism-based; design: route oral; conditions: in vivo, 336 h; method in brief: as §7
dengue virus type 2 [23] = assay: Antiviral activity against Dengue virus 2 NGC infected in human A549 cells after 2 days by CFI assay in presence of 2 mg/ml alpha-1-acid glycoprotein; format: functional, organism-based; conditions: A549, 48 h; method in brief: as §3
Rattus norvegicus [24] = assay: Toxicity in Wistar rat at 10 mg/kg/day, po for 2 weeks; format: organism-based; design: route oral; conditions: in vivo, 336 h; method in brief: as §7
West Nile virus = assay: Antiviral activity against West Nile virus infected in african green monkey Vero cells assessed as inhibition of RNA replication after 24 hrs by luciferase assay; format: functional, organism-based
Method in brief: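 Vero cells infected at MOI about 0.1 with WNV replicon-packaged virus-like particles carrying luciferase, then treated with compound. Luciferase was read 24 h postinfection, relative to mock-treated cells set at 100%; n = 3.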

Mus musculus [25] = assay: AUC (0 to infinity) in CD-1 mouse assessed as NITD449 level at 24.2 mg/kg, po by LC-MS-MS analysis; format: ADME, organism-based, Plasma; design: dose 24.2 mg/kg, route oral, time infinity; conditions: in vivo; method in brief: as §5
dengue virus type 2 [26] = assay: Antiviral activity against Dengue virus 2 NGC infected in african green monkey Vero cells after 48 hrs by plaque assay; format: functional, organism-based; method in brief: as §9
Yellow fever virus [27] = assay: Antiviral activity against Yellow fever virus 17D infected in african green monkey Vero cells at 12.5 uM after 48 hrs by plaque assay; format: functional
Mus musculus [28] = assay: Cmax in CD-1 mouse assessed as NITD449 level at 24.2 mg/kg, po by LC-MS-MS analysis; format: ADME, organism-based; design: dose 24.2 mg/kg, route oral; conditions: in vivo; method in brief: as §5
Chikungunya virus = assay: Antiviral activity against Chikungunya virus infected in african green monkey Vero cells after 22 hrs by plaque assay; format: functional, cell-based
dengue virus type 2 [29] = assay: Antiviral activity against Dengue virus-2 NGC infected in hamsters BHK21 cells assessed as inhibition of viral RNA synthesis at 1 uM after 24 to 40 hrs of infection by luciferase assay; format: functional, organism-based; conditions: BHK-21; method in brief: as §8
dengue virus type 2 [30] = assay: Antiviral activity against Dengue virus 2 TSV01 infected in AG129 mouse assessed as reduced viremia by 25 mg/kg, po BID for 3 days measured on day 4 by plaque assay; format: functional; method in brief: as §4
dengue virus type 2 [31] = assay: Antiviral activity against Dengue virus 2 NGC infected in human A549 cells after 2 days by CFI assay in presence of 40 mg/ml human serum albumin; format: functional, organism-based; conditions: A549, 48 h; method in brief: as §3
Rattus norvegicus [32] = assay: Cmax in Wistar rat assessed as NITD449 level at 84.1 mg/kg, po by LC-MS-MS analysis; format: ADME, organism-based; design: dose 84.1 mg/kg, route oral; conditions: in vivo; method in brief: as §6

In the case of `C#C[C@@]1(O)[C@H](OC(=O)C(C)C)[C@@H](COC(=O)C(C)C)O[C@H]1n1cc(C(N)=O)c2c(N)ncnc21`, the EC50 (dengue virus type 2 [1]) is reported as 0.57 µM, the Activity (dengue virus type 2 [2]) is reported as “Active” and the AUC (Rattus norvegicus [3]) is reported as 13.7 µM·h. The EC50 (dengue virus type 4) was 0.71 µM, the Activity (Hepatitis C virus) was “Active” and the EC50 (dengue virus type 2 [4]) was 0.85 µM. For the same molecule, the “fold change (FC)” value (dengue virus type 2 [5]) was 4.4, the Cmax (Rattus norvegicus [6]) was 3.65 µM and the Tmax (Mus musculus [7]) was 4.8 min. It also gave an EC50 (dengue virus type 2 [8]) of 0.69 µM, an F (Rattus norvegicus [9]) of 10% and a Tmax (Rattus norvegicus [10]) of 30 min. For the same molecule, the Activity (Yellow fever virus [11]) was “Active”, the EC50 (dengue virus type 2 [12]) was 0.1 µM and the AUC (Rattus norvegicus [13]) was 33.5 µM·h. The Activity (dengue virus type 2 [14]) was “Active”, the F (Rattus norvegicus [15]) was 13% and the EC50 (dengue virus type 3) was 0.54 µM. For the same molecule, the “fold change (FC)” value (dengue virus type 2 [16]) was 2.7, the EC50 (dengue virus type 1) was 0.54 µM and the Activity (Rattus norvegicus [17]) was “Toxic”. For the same molecule, the F (Mus musculus [18]) was 32%, the Tmax (Rattus norvegicus [19]) was 30 min and the Activity (dengue virus type 2 [20]) was “Active”. For the same molecule, the “fold change (FC)” value (dengue virus type 2 [21]) was 1000, the Activity (Rattus norvegicus [22]) was “Toxic” and the EC50 (dengue virus type 2 [23]) was 0.76 µM. For the same molecule, the Activity (Rattus norvegicus [24]) was “Non-toxic”, the Activity (West Nile virus) was “Active” and the AUC (Mus musculus [25]) was 12.6 µM·h. The Activity (dengue virus type 2 [26]) was “Active”, the “fold change (FC)” value (Yellow fever virus [27]) was 100 and the Cmax (Mus musculus [28]) was 6.01 µM. The Activity (Chikungunya virus) was “Active”, the Activity (dengue virus type 2 [29]) was “Active” and the “fold change (FC)” value (dengue virus type 2 [30]) was 30. The EC50 (dengue virus type 2 [31]) was 0.79 µM and the Cmax (Rattus norvegicus [32]) was 14.2 µM.
